Values after ≈ are worked out from the molar mass of the structure shown.
Tests used:
[1] = Antitubercular activity against Mycobacterium bovis BCG ATCC 35743 dormant stage measured on day 12 by nitrate reductase based two-fold dilution assay; format: functional, Mycobacterium bovis BCG str. ATCC 35743; conditions: Mycobacterium tuberculosis variant bovis BCG, ATCC 35743, 288 h
[2] = Selectivity index, ratio of GI50 for human HCT116 cells to MIC90 for Mycobacterium bovis BCG ATCC 35743 dormant stage; format: toxicity, cell-based, HCT-116; conditions: read-out: Selectivity Index
In short: (§1)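 Cytotoxicity was measured on human MCF-7, HCT116 and THP-1 cells by MTT assay, with paclitaxel as reference. The selectivity index is GI50 for the given cell line divided by MIC90 for the given mycobacterial strain and stage.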

[3] = Selectivity index, ratio of GI50 for human HCT116 cells to MIC90 for Mycobacterium bovis BCG ATCC 35743 active stage; format: toxicity, cell-based, HCT-116; conditions: read-out: Selectivity Index
In short: (§2)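 Cytotoxicity was measured on human MCF-7, HCT116 and THP-1 cells by MTT assay, with paclitaxel as reference. GI50 is the concentration inhibiting 50% of cell growth. The selectivity index is GI50 for the given cell line divided by MIC90 for the given mycobacterial strain and stage.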

Escherichia coli [4] = test: Growth inhibition of Escherichia coli at 30 ug/ml; format: functional; conditions: read-out: GI
Bacillus subtilis [5] = test: Growth inhibition of Bacillus subtilis at 3 ug/ml; format: functional; conditions: read-out: GI
In short: (§3)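 Screened against Gram-negative E. coli and P. aeruginosa and Gram-positive S. aureus and B. subtilis. Compound was tested at 3 µg/ml, and the read-out is percent growth inhibition.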

[6] = Selectivity index, ratio of GI50 for human THP1 cells to MIC90 for Mycobacterium bovis BCG ATCC 35743 active stage; format: toxicity, cell-based, THP-1; conditions: read-out: Selectivity Index; in short: as §2
[7] = Selectivity index, ratio of GI50 for human THP1 cells to MIC90 for Mycobacterium bovis BCG ATCC 35743 dormant stage; format: toxicity, cell-based, THP-1; conditions: read-out: Selectivity Index; in short: as §1
Staphylococcus aureus [8] = test: Growth inhibition of Staphylococcus aureus at 3 ug/ml; format: functional; conditions: read-out: GI; in short: as §3
[9] = Antitubercular activity against Mycobacterium bovis BCG ATCC 35743 active stage measured on day 8 by nitrate reductase based two-fold dilution assay; format: functional, Mycobacterium bovis BCG str. ATCC 35743; conditions: Mycobacterium tuberculosis variant bovis BCG, ATCC 35743, 192 h
[10] = Selectivity index, ratio of GI50 for human THP1 cells to MIC90 for Mycobacterium tuberculosis H37Ra ATCC 25177 active stage; format: toxicity, cell-based, THP-1; conditions: read-out: Selectivity Index; in short: as §2
[11] = Cytotoxicity against human THP1 cells by MTT assay; format: toxicity, cell-based, THP-1; conditions: for GI50: THP1 cells; for GI90: thp-1
[12] = Antitubercular activity against Mycobacterium tuberculosis H37Ra ATCC 25177 dormant stage measured on day 12 by XTT reduction menadione based two-fold dilution assay; format: functional; conditions: ATCC 25177, 288 h
In short: (§4)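 M. tuberculosis H37Ra ATCC 25177 was exposed to 0.7–100 μg/mL in two-fold steps (0.7, 1.5, 3.1 … 100). Active stage was read after 8 days and dormant stage after 12 days of incubation. Inhibition was read by XTT reduction menadione assay (XRMA), absorbance 470 nm. MIC90 is the concentration giving ≥90% inhibition (µg/mL).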

[13] = Cytotoxicity against human MCF7 cells by MTT assay; format: toxicity, cell-based; conditions: for GI50: MCF7 cells; for GI90: mcf7
Staphylococcus aureus [14] = test: Growth inhibition of Staphylococcus aureus at 30 ug/ml; format: functional; conditions: read-out: GI
Bacillus subtilis [15] = test: Growth inhibition of Bacillus subtilis at 30 ug/ml; format: functional; conditions: read-out: GI
[16] = Antitubercular activity against Mycobacterium tuberculosis H37Ra ATCC 25177 active stage infected in human THP1 cells measured on day 8 by nitrate reductase assay; format: functional, THP-1; conditions: ATCC 25177, 192 h
[17] = Selectivity index, ratio of GI50 for human THP1 cells to MIC90 for Mycobacterium tuberculosis H37Ra ATCC 25177 dormant stage; format: toxicity, cell-based, THP-1; conditions: read-out: Selectivity Index; in short: as §1
Escherichia coli [18] = test: Growth inhibition of Escherichia coli at 3 ug/ml; format: functional; conditions: read-out: GI; in short: as §3
Staphylococcus aureus [19] = test: Growth inhibition of Staphylococcus aureus at 10 ug/ml; format: functional; conditions: read-out: GI
Bacillus subtilis [20] = test: Antibacterial activity against Bacillus subtilis; format: functional
Escherichia coli [21] = test: Antibacterial activity against Escherichia coli; format: functional
Pseudomonas aeruginosa [22] = test: Growth inhibition of Pseudomonas aeruginosa at 3 ug/ml; format: functional; conditions: read-out: GI; in short: as §3
Escherichia coli [23] = test: Growth inhibition of Escherichia coli at 10 ug/ml; format: functional; conditions: read-out: GI
[24] = Antitubercular activity against Mycobacterium tuberculosis H37Ra ATCC 25177 active stage measured on day 8 by XTT reduction menadione based two-fold dilution assay; format: functional; conditions: ATCC 25177, 192 h; in short: as §4
[25] = Selectivity index, ratio of GI50 for human HCT116 cells to MIC90 for Mycobacterium tuberculosis H37Ra ATCC 25177 dormant stage; format: toxicity, cell-based, HCT-116; conditions: read-out: Selectivity Index; in short: as §1
Bacillus subtilis [26] = test: Growth inhibition of Bacillus subtilis at 10 ug/ml; format: functional; conditions: read-out: GI
[27] = Selectivity index, ratio of GI50 for human MCF7 cells to MIC90 for Mycobacterium bovis BCG ATCC 35743 dormant stage; format: toxicity, cell-based; conditions: read-out: Selectivity Index; in short: as §1
Pseudomonas aeruginosa [28] = test: Growth inhibition of Pseudomonas aeruginosa at 10 ug/ml; format: functional; conditions: read-out: GI
[29] = Cytotoxicity against human HCT116 cells by MTT assay; format: toxicity, cell-based, HCT-116; conditions: for GI50: HCT116 cells; for GI90: hct-116
[30] = Selectivity index, ratio of GI50 for human MCF7 cells to MIC90 for Mycobacterium tuberculosis H37Ra ATCC 25177 dormant stage; format: toxicity, cell-based; conditions: read-out: Selectivity Index; in short: as §1
[31] = Antitubercular activity against Mycobacterium tuberculosis H37Ra ATCC 25177 dormant stage infected in human THP1 cells measured on day 12 by nitrate reductase assay; format: functional, THP-1; conditions: ATCC 25177, 288 h
Pseudomonas aeruginosa [32] = test: Growth inhibition of Pseudomonas aeruginosa at 30 ug/ml; format: functional; conditions: read-out: GI
[33] = Selectivity index, ratio of GI50 for human MCF7 cells to MIC90 for Mycobacterium bovis BCG ATCC 35743 active stage; format: toxicity, cell-based; conditions: read-out: Selectivity Index; in short: as §2
[34] = Selectivity index, ratio of GI50 for human MCF7 cells to MIC90 for Mycobacterium tuberculosis H37Ra ATCC 25177 active stage; format: toxicity, cell-based; conditions: read-out: Selectivity Index; in short: as §2
Staphylococcus aureus [35] = test: Antibacterial activity against Staphylococcus aureus; format: functional
[36] = Selectivity index, ratio of GI50 for human HCT116 cells to MIC90 for Mycobacterium tuberculosis H37Ra ATCC 25177 active stage; format: toxicity, cell-based, HCT-116; conditions: read-out: Selectivity Index; in short: as §2
Pseudomonas aeruginosa [37] = test: Antibacterial activity against Pseudomonas aeruginosa; format: functional

Structure (SMILES): C/C(=N\Nc1nc(-c2ccc(C)cc2)cs1)c1sc(-c2ccccc2)nc1C
- IC50 [1]: 5.29 mg/L (≈ 13.1 µM)
- MIC90 [1]: 57.5 mg/L (≈ 142 µM)
- selectivity ratio [2]: 2
- selectivity ratio [3]: 5
- inhibition of growth at 30 µg/mL (Escherichia coli [4]): 97%
- inhibition of growth at 3 µg/mL (Bacillus subtilis [5]): 91.3%
- selectivity ratio [6]: 5
- selectivity ratio [7]: 2
- inhibition of growth at 3 µg/mL (Staphylococcus aureus [8]): 91.9%
- IC50 [9]: 5.21 mg/L (≈ 12.9 µM)
- MIC90 [9]: 19.7 mg/L (≈ 48.6 µM)
- selectivity ratio [10]: 1
- GI50 [11]: > 100 mg/L
- GI90 [11]: > 100 mg/L
- IC50 [12]: 0.075 mg/L (≈ 0.185 µM)
- MIC90 [12]: > 100 mg/L
- GI50 [13]: > 100 mg/L
- GI90 [13]: > 100 mg/L
- inhibition of growth at 30 µg/mL (Staphylococcus aureus [14]): 97.1%
- inhibition of growth at 30 µg/mL (Bacillus subtilis [15]): 96.9%
- MIC90 [16]: > 100 mg/L
- selectivity ratio [17]: 1
- inhibition of growth at 3 µg/mL (Escherichia coli [18]): 92.2%
- inhibition of growth at 10 µg/mL (Staphylococcus aureus [19]): 94%
- IC50 (Bacillus subtilis [20]): 0.742 mg/L (≈ 1.83 µM)
- MIC (Bacillus subtilis [20]): 2.95 mg/L (≈ 7.29 µM)
- IC50 (Escherichia coli [21]): 0.454 mg/L (≈ 1.12 µM)
- MIC (Escherichia coli [21]): 1.43 mg/L (≈ 3.53 µM)
- inhibition of growth at 3 µg/mL (Pseudomonas aeruginosa [22]): 93.4%
- inhibition of growth at 10 µg/mL (Escherichia coli [23]): 94.1%
- IC50 [24]: 0.16 mg/L (≈ 0.395 µM)
- MIC90 [24]: > 100 mg/L
- selectivity ratio [25]: 1
- inhibition of growth at 10 µg/mL (Bacillus subtilis [26]): 93.5%
- selectivity ratio [27]: 2
- inhibition of growth at 10 µg/mL (Pseudomonas aeruginosa [28]): 95.6%
- GI50 [29]: > 100 mg/L
- GI90 [29]: > 100 mg/L
- selectivity ratio [30]: 1
- MIC90 [31]: > 100 mg/L
- inhibition of growth at 30 µg/mL (Pseudomonas aeruginosa [32]): 98.8%
- selectivity ratio [33]: 5
- selectivity ratio [34]: 1
- IC50 (Staphylococcus aureus [35]): 0.624 mg/L (≈ 1.54 µM)
- MIC (Staphylococcus aureus [35]): 2.46 mg/L (≈ 6.08 µM)
- selectivity ratio [36]: 1
- IC50 (Pseudomonas aeruginosa [37]): 0.587 mg/L (≈ 1.45 µM)
- MIC (Pseudomonas aeruginosa [37]): 1.53 mg/L (≈ 3.78 µM)

Structure (SMILES): C/C(=N\Nc1nc(-c2ccc(Cl)cc2)cs1)c1sc(-c2ccccc2)nc1C
- IC50 [1]: 26.6 mg/L (≈ 62.5 µM)
- MIC90 [1]: 83.7 mg/L (≈ 197 µM)
- selectivity ratio [2]: 1
- selectivity ratio [3]: 1
- inhibition of growth at 30 µg/mL (Escherichia coli [4]): 89.7%
- inhibition of growth at 3 µg/mL (Bacillus subtilis [5]): 64.5%
- selectivity ratio [6]: 1
- selectivity ratio [7]: 1
- inhibition of growth at 3 µg/mL (Staphylococcus aureus [8]): 67.1%
- IC50 [9]: 17 mg/L (≈ 40 µM)
- MIC90 [9]: 77.8 mg/L (≈ 183 µM)
- selectivity ratio [10]: 1
- GI50 [11]: > 100 mg/L
- GI90 [11]: > 100 mg/L
- IC50 [12]: 0.24 mg/L (≈ 0.565 µM)
- MIC90 [12]: > 100 mg/L
- GI50 [13]: > 100 mg/L
- GI90 [13]: > 100 mg/L
- inhibition of growth at 30 µg/mL (Staphylococcus aureus [14]): 89.2%
- inhibition of growth at 30 µg/mL (Bacillus subtilis [15]): 88.4%
- MIC90 [16]: > 100 mg/L
- selectivity ratio [17]: 1
- inhibition of growth at 3 µg/mL (Escherichia coli [18]): 69.1%
- inhibition of growth at 10 µg/mL (Staphylococcus aureus [19]): 79.3%
- inhibition of growth at 3 µg/mL (Pseudomonas aeruginosa [22]): 67.7%
- inhibition of growth at 10 µg/mL (Escherichia coli [23]): 80.4%
- IC50 [24]: 0.12 mg/L (≈ 0.282 µM)
- MIC90 [24]: > 100 mg/L
- selectivity ratio [25]: 1
- inhibition of growth at 10 µg/mL (Bacillus subtilis [26]): 77.7%
- selectivity ratio [27]: 1
- inhibition of growth at 10 µg/mL (Pseudomonas aeruginosa [28]): 80.3%
- GI50 [29]: > 100 mg/L
- GI90 [29]: > 100 mg/L
- selectivity ratio [30]: 1
- MIC90 [31]: > 100 mg/L
- inhibition of growth at 30 µg/mL (Pseudomonas aeruginosa [32]): 90.6%
- selectivity ratio [33]: 1
- selectivity ratio [34]: 1
- selectivity ratio [36]: 1

Source: ChEMBL document CHEMBL3872252, “New bithiazolyl hydrazones: Novel synthesis, characterization and antitubercular evaluation” (Bioorg Med Chem Lett, 2017)
